We go through 16 compounds from PubChem BioAssay.

A word on the viability: it is a read-out of living cells in per cent, often relative to untreated cells. A word on the inhibition: it is the change of the read-out against control, counted positive when it falls.

A short description of assay [1]: Her2 expression decrease, cell viability multiplex – SKBR3 breast tumor cells, AlphaScreen, ATP viability, primary screen (AID 461;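 active means Her2 level under about 52% in both replicate screens, with viability over 70% of control, limit read from the data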;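 on Her2 level: lower value means less Her2 protein in the cells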;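 on viability: percent of carrier control wells set as 100% viability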). The conditions noted are these: SKBR3 Her2 protein level, 18-24 h, measured here: SKBR3 viability, ATP luminescence, at 10 µM. (In general: Bead proximity is the source of the signal in Alpha formats.)
The target of assay [2] is Receptor tyrosine-protein kinase erbB-2 (Homo sapiens) (UniProt P04626). The description is as above. The settings on record: 18-24 h, at 10 µM, stronger effect = lower value.
Sequence of Receptor tyrosine-protein kinase erbB-2 (Homo sapiens) (P04626 whole entry, looked up): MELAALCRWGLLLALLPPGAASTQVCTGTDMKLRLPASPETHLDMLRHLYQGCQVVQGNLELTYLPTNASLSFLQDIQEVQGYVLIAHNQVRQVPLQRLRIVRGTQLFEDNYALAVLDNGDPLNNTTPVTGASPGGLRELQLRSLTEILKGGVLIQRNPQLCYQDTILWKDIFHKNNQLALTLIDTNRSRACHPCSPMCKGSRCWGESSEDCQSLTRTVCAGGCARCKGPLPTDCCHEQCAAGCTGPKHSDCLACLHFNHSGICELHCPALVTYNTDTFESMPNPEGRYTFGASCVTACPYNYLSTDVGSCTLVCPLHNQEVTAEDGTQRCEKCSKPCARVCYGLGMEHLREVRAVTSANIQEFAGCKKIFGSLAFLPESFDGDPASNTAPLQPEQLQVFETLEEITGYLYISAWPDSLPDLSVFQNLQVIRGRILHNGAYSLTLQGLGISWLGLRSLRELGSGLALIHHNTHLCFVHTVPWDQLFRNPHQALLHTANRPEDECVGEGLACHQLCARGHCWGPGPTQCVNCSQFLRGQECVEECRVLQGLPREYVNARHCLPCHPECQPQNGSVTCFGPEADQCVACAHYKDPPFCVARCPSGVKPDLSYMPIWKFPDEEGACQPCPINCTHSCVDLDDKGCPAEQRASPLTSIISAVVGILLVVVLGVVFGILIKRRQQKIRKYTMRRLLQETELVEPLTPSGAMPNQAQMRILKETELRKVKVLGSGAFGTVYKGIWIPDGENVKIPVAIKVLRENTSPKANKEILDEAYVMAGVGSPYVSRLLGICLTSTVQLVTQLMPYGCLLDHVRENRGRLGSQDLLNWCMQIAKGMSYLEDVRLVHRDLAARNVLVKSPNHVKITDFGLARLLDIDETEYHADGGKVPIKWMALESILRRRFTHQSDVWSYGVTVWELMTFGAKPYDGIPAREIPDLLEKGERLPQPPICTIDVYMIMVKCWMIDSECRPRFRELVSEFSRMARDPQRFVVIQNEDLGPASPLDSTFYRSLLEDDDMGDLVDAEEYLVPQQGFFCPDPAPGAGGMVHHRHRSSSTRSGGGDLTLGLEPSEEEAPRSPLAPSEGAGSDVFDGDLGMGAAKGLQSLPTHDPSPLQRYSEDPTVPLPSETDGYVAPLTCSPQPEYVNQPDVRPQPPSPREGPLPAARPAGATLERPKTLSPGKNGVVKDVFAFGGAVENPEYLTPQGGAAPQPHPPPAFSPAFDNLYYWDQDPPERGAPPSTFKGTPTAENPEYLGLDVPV
The nature of assay [3]: reduced viability of SK-BR-3 breast cancer cells – cell-based, 24 h, human, pilot screen (AID 572;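 active means viability at or below 10% of carrier control in both of two separate runs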;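 further: compound exposure lasted between 18 and 24 h rather than exactly 24 h; 100% = carrier-treated control wells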). The settings on record: SK-BR-3 viability, CellTiter-Glo luminescence, at 10 µM, stronger effect = lower value. A general note: In ATP-based viability assays light output follows the ATP content of the culture.
Assay [4] can be described thus: HUVEC growth inhibition – cell-based, human, primary screen (AID 575;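 active means viability at or below 30% in both replicate assays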;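 further: 100% = median of untreated cell wells with 0.1% DMSO on each plate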). The conditions noted are these: HUVEC proliferation, CellTiter-Glo luminescence, 72 h; at 10 µM; stronger effect = lower value. The essentials:
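System: primary human umbilical vein endothelial cells; Quantity: 1250 endothelial cells in each well; Buffer or medium: supplemented EBM, 2% fetal bovine serum; Doses: one dose, 10 µM final, 0.1% DMSO; Incubation: 72 h compound incubation; Technique: ATP-based CellTiter-Glo luminescent read; Evaluation: percent of median DMSO-control luminescence; Controls: vehicle and MePR control wells.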

Assay [5] in a line: H69AR cell proliferation blockers – human, duplicate replicates, primary screen (AID 580).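 Further: 100% = mean luminescence of untreated wells and 0% = no signal.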 The settings on record: H69AR lung tumor cells viability, ATP luminescence, 72 h; at 10 µM; stronger effect = lower value.
The nature of assay [6]: MRP1 drug-resistance reversers in H69AR cells – cell-based, doxorubicin co-treatment, pilot screen (AID 601;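 active means viability loss from added drug above about 55%, and viability with drug at most 40%, in both replicates, limit read from the data, passing the limit was not always enough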). The settings on record: CellTiter-Glo, 72 h, at 10 µM; for differential viability (reversal): stronger effect = higher value.
Assay [7] in a line: yeast transport mutant growth inhibition pilot in 384-well plates, post-Golgi transport modulator project (AID 636; in the data active means inhibition above about 31%). The conditions noted are these: absorbance 615 nm, about 18 h, stronger effect = higher value.
Assay [8] in a line: growth suppression of yeast trafficking mutant, preliminary HTS, modulators of trafficking downstream of Golgi apparatus project, 1536-format plate, OD 615 nm (AID 637; in the data active means inhibition above about 30%). The settings on record: yeast transport mutant growth, absorbance 615 nm, 18 h; stronger effect = higher value.
Where [9] appears, read: H69AR cells + 2 uM doxorubicin, measured here: viability with 2 uM doxorubicin, stronger effect = lower value.
Where [10] appears, read: H69AR cells, compound alone cytotoxicity.

Calls of active or inactive are those of the source.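 How the source made its calls, unless noted: active means viability at or under a set limit in both replicates, limit being median viability minus 3 SD (cut at about 48% in these data, passing the limit was not always enough); inconclusive means at or under the limit in just one replicate; inactive means at or above the limit in both replicates.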

As for `COc1ccccc1OCCn1c(=O)sc2ccccc21`, the viability is 95% in assay [1]; 95% (inactive) in assay [3]; 89.6% (inactive) in assay [4]; 99.6% (inactive) in assay [5]; 108% in assay [6] (setting [9]); 99.6% in assay [6] (setting [10]). Also, the Her2 level in assay [2] was 93% (inactive). The differential viability (reversal) in assay [6] (H69AR cells + 2 uM doxorubicin) is -8.55% (inactive). Moreover, the inhibition in assay [7] is -1.05% (inactive); in assay [8] it was -7.94% (inactive).

Consider `CC(=O)Nc1nc(-c2ccc(Cl)cc2)nc(C)c1C(C)=O`, for which the viability in assay [1] was 96.5%; in assay [3], 96.5% (inactive); in assay [4] it was 89% (inactive); in assay [5] it was 104% (inactive); in assay [6] (setting [9]), 94.6%; in assay [6] (setting [10]), 104%. The Her2 level in assay [2] was 89.5% (inactive). For the same compound, the differential viability (reversal) in assay [6] (H69AR cells + 2 uM doxorubicin) was 9.83% (inactive). Besides, the inhibition in assay [7] was -3.65% (inactive); in assay [8] it was -2.83% (inactive).

Take `COc1ccc(CCNC(=O)c2cc(-c3cc(C)c(C)cc3O)n[nH]2)cc1OC`: the viability in assay [1] is 93.5%; in assay [3], 93.5% (inactive); in assay [4], 86.6% (inactive); in assay [5], 77% (inactive); in assay [6] (setting [9]) it was 75.5%; in assay [6] (setting [10]), 77%. The Her2 level in assay [2] is 87.5% (inactive). Further, in assay [6] (H69AR cells + 2 uM doxorubicin), the differential viability (reversal) was 1.53% (inactive). For the same compound, the inhibition in assay [7] is -3.82% (inactive); in assay [8], -4% (inactive).

In the case of `COCCn1c(SCC(=O)N(C(C)C)C(C)C)nnc1-c1cc2ccccc2cc1O`, the viability is 96% in assay [1]; 96% (inactive) in assay [3]; 106% (inactive) in assay [4]; 88.3% (inactive) in assay [5]; 88% in assay [6] (setting [9]); 88.3% in assay [6] (setting [10]). Further, in assay [2], the Her2 level is 91.5% (inactive). Further, the differential viability (reversal) in assay [6] (H69AR cells + 2 uM doxorubicin) is 0.38% (inactive). Further, the inhibition in assay [7] is -1.3% (inactive); in assay [8] it was -5.5% (inactive).

Take `Cc1cc(C)nc(SCC(=O)Nc2ncc3c(n2)CCCC3=O)n1`: the viability is 98.5% in assay [1]; 98.5% (inactive) in assay [3]; 99% (inactive) in assay [4]; 112% (inactive) in assay [5]; 99.3% in assay [6] (setting [9]); 112% in assay [6] (setting [10]). Moreover, in assay [2], the Her2 level is 93.5% (inactive). In assay [6] (H69AR cells + 2 uM doxorubicin), the differential viability (reversal) is 12.5% (inactive). Further, the inhibition in assay [7] is -1.17% (inactive); in assay [8], -4.13% (inactive).

Consider `Cn1c(SCC(N)=O)nnc1C1CCN(S(=O)(=O)c2ccccc2C(F)(F)F)CC1`, for which the viability in assay [1] is 114%; in assay [3], 114% (inactive); in assay [4], 112% (inactive); in assay [5], 104% (inactive); in assay [6] (setting [9]), 96.5%; in assay [6] (setting [10]), 104%. Further, the Her2 level in assay [2] is 97.5% (inactive). Besides, the differential viability (reversal) in assay [6] (H69AR cells + 2 uM doxorubicin) was 7.31% (inactive). Also, the inhibition in assay [7] is -7.03% (inactive); in assay [8], -0.33% (inactive).

For `Cn1c2ccccc2c2ncn(CCCN3CCOCC3)c(=O)c21`, the viability in assay [1] was 89%; in assay [3], 89% (inactive); in assay [4], 101% (inactive); in assay [5] it was 94.6% (inactive); in assay [6] (setting [9]), 92.9%; in assay [6] (setting [10]) it was 94.6%. The Her2 level in assay [2] is 93% (inactive). In addition, the differential viability (reversal) in assay [6] (H69AR cells + 2 uM doxorubicin) was 1.77% (inactive). Further, the results for the inhibition in assay [7] and in assay [8] were -7.6% (inactive) and -7.94% (inactive), respectively.

In the case of `Cc1c(C(=O)NCc2cccnc2)oc2ccc(S(=O)(=O)N3CCCCC3)cc12`, the viability in assay [1] was 71.5%; in assay [3], 71.5% (inactive); in assay [4], 65.6% (inactive); in assay [5] it was 70.5% (inactive); in assay [6] (setting [9]) it was 91.4%; in assay [6] (setting [10]) it was 70.5%. In assay [2], the Her2 level was 89% (inactive). The differential viability (reversal) in assay [6] (H69AR cells + 2 uM doxorubicin) is -20.9% (inactive). Moreover, the inhibition is -0.39% (inactive) in assay [7] and 4.1% (inactive) in assay [8].

`COc1ccccc1C1c2c(oc3ccc(Cl)cc3c2=O)C(=O)N1c1cc(C)on1` (stereo not given): the viability in assay [1] was 86.5%; in assay [3], 86.5% (inactive); in assay [4], 70.7% (inactive); in assay [5], 72.2% (inactive); in assay [6] (setting [9]) it was 75.7%; in assay [6] (setting [10]), 72.2%. Also, the Her2 level in assay [2] was 82.5% (inactive). The differential viability (reversal) in assay [6] (H69AR cells + 2 uM doxorubicin) was -3.51% (inactive). The inhibition in assay [7] is -2.93% (inactive); in assay [8], 8.71% (inactive).

For `O=C(Cc1cccs1)Nc1nnc(CCc2ccccc2)s1`, the viability in assay [1] is 110%; in assay [3] it was 110% (inactive); in assay [4], 88.7% (inactive); in assay [5], 80.7% (inactive); in assay [6] (setting [9]), 86.4%; in assay [6] (setting [10]), 80.7%. Besides, in assay [2], the Her2 level was 91.5% (inactive). For the same compound, the differential viability (reversal) in assay [6] (H69AR cells + 2 uM doxorubicin) is -5.74% (inactive). Besides, the inhibition in assay [7] is -0.78% (inactive); in assay [8] it was -0.5% (inactive).

For the compound `Nc1nc(CN2CCN(Cc3ccc4c(c3)OCO4)CC2)nc(Nc2ccccc2)n1`, the viability in assay [1] was 102%; in assay [3], 102% (inactive); in assay [4], 114% (inactive); in assay [5], 97.4% (inactive); in assay [6] (setting [9]), 84.4%; in assay [6] (setting [10]), 97.4%. For the same compound, the Her2 level in assay [2] is 92.5% (inactive). Also, the differential viability (reversal) in assay [6] (H69AR cells + 2 uM doxorubicin) is 13% (inactive). For the same compound, the inhibition in assay [7] was -2.76% (inactive); in assay [8], 5.48% (inactive).

As for `CCn1c(=O)cc(SCC(=O)Nc2cccnc2)c2ccccc21`, the viability in assay [1] is 91.5%; in assay [3] it was 91.5% (inactive); in assay [4] it was 56.5% (inactive); in assay [5] it was 104% (inactive); in assay [6] (setting [9]), 89.3%; in assay [6] (setting [10]), 104%. Moreover, the Her2 level in assay [2] was 89.5% (inactive). For the same compound, in assay [6] (H69AR cells + 2 uM doxorubicin), the differential viability (reversal) was 14.7% (inactive). Further, the inhibition is -1.32% (inactive) in assay [7] and 1.43% (inactive) in assay [8].

Turning to `CNC(=O)CSc1nnc(-c2cc3c(C)nn(-c4ccccc4)c3s2)n1C`, the viability is 112% in assay [1]; 112% (inactive) in assay [3]; 99.2% (inactive) in assay [4]; 109% (inactive) in assay [5]; 86.9% in assay [6] (setting [9]); 109% in assay [6] (setting [10]). Moreover, in assay [2], the Her2 level was 112% (inactive). In assay [6] (H69AR cells + 2 uM doxorubicin), the differential viability (reversal) is 22.3% (inactive). Further, the inhibition was -0.13% (inactive) in assay [7] and -2.54% (inactive) in assay [8].

`Cc1ccc(OCC(O)Cn2c(=N)n(CCN3CCCCC3)c3ccccc32)cc1` (stereo not given): the viability in assay [1] was 79%; in assay [3], 79% (inactive); in assay [4], 2.43% (active); in assay [5], 18.6% (active); in assay [6] (setting [9]) it was 21.7%; in assay [6] (setting [10]) it was 18.6%. Also, in assay [2], the Her2 level was 63% (inactive). Also, in assay [6] (H69AR cells + 2 uM doxorubicin), the differential viability (reversal) is -3.16% (inactive). Also, the inhibition in assay [7] is -4% (inactive); in assay [8] it was -0.33% (inactive).

Turning to `CCn1c(SCc2nc3ccccc3c(=O)[nH]2)nnc1-c1cccnc1`, the viability in assay [1] is 84.5%; in assay [3] it was 84.5% (inactive); in assay [4] it was 104% (inactive); in assay [5], 95.2% (inactive); in assay [6] (setting [9]) it was 90.9%; in assay [6] (setting [10]), 95.2%. Also, the Her2 level in assay [2] is 98% (inactive). Further, the differential viability (reversal) in assay [6] (H69AR cells + 2 uM doxorubicin) was 4.33% (inactive). Further, the inhibition in assay [7] is -0.13% (inactive); in assay [8], -0.16% (inactive).

Turning to `CCCN(Cc1cc2ccc(C)cc2[nH]c1=O)C(=O)c1cccnc1`, the viability in assay [1] was 87%; in assay [3] it was 87% (inactive); in assay [4], 89.3% (inactive); in assay [5], 87.4% (inactive); in assay [6] (setting [9]), 89.7%; in assay [6] (setting [10]) it was 87.4%. In addition, the Her2 level in assay [2] was 93% (inactive). For the same compound, the differential viability (reversal) in assay [6] (H69AR cells + 2 uM doxorubicin) was -2.29% (inactive). Besides, the inhibition in assay [7] was 0% (inactive); in assay [8], -3.28% (inactive).
